Results reported in ChEMBL document CHEMBL3407480, “6-Sulfonylbenzothiazolones as potential scaffolds for the design of 5-HT6 ligands” (Eur J Med Chem, 2015).

Experiments:
[1] = biological target: T1, 5-hydroxytryptamine receptor 6 (Homo sapiens, UniProt P50406); assay: Displacement of [3H]LSD from human 5-HT6 receptor expressed in HEK293 cell membranes at 100 nM incubated for 60 mins by radioligand binding assay
Outline: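 Competition binding on membranes of HEK-293 cells transiently expressing human 5-HT6; 4 of protein incubated 60 min at 37 °C in duplicate with 2.5 nM [3H]-LSD in 50 mM Tris-HCl pH 7.4, 10 mM MgCl₂, 0.5 mM EDTA. Compounds tested at 10^-7 M for % displacement (n = 3), then Ki calculated. GF/C filtration, five ice-cold buffer washes.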

[2] = Cytotoxicity against human SH-SY5Y cells assessed as inhibition of cell growth after 72 hrs by MTT assay; type: cell-based
Outline: (§1)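 SH-SY5Y cells grown in DMEM with 2 mM L-glutamine, streptomycin, 100 IU/mL penicillin, 1 mM non-essential amino acids, 10% heat-inactivated FBS, 37 °C, 5% CO₂. Seeded at 2000 cells/well, serum-starved 24 h for synchrony, then exposed to test compounds (DMSO below 0.1%) at various concentrations up to 100. Growth read by MTT colorimetric assay after 72 h.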

[3] = Cytotoxicity against human SH-SY5Y cells assessed as inhibition of cell growth at 100 uM after 72 hrs by MTT assay; type: cell-based; conditions: read-out: GI; outline: as §1
[4] = biological target: T1, 5-hydroxytryptamine receptor 6; assay: Displacement of [3H]LSD from human 5-HT6 receptor expressed in HEK293 cell membranes incubated for 60 mins by radioligand binding assay

T1 sequence (P50406 whole entry): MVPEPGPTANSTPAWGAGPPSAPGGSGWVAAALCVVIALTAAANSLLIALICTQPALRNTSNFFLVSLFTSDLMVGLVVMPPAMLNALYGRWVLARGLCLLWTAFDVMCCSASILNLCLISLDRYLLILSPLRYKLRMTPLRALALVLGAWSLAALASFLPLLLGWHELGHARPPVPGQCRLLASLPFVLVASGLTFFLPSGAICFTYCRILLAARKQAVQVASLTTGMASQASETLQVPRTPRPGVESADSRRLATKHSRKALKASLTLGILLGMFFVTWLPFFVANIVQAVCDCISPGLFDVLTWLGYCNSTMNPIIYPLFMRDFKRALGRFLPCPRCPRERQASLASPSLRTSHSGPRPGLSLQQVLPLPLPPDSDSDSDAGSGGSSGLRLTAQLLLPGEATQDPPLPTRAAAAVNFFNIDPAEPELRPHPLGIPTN

Row | SMILES | inhibition [1] [%] | IC50 [2] [µM] | inhibition at 72 h, 100 µM [3] [%] | Ki [4] [µM]
1 | O=c1sc2cc(S(=O)(=O)Nc3ccccc3)ccc2n1CCN1CCCC1 | 37 | 10 | – | –
2 | CN(C)CCn1c(=O)sc2cc(S(=O)(=O)N(C)c3cccc4ccccc34)ccc21 | 0 | 29 | – | –
3 | O=c1sc2cc(NS(=O)(=O)c3ccc4ccccc4c3)ccc2n1CCN1CCCC1 | 0 | – | 28 | –
4 | O=c1sc2cc(S(=O)(=O)c3ccccc3)ccc2n1CCN1CCCCC1 | 11 | 44.1 | – | –
5 | O=c1sc2cc(S(=O)(=O)Nc3cccc4ccccc34)ccc2n1CCN1CCCCC1 | 3 | 25.2 | – | –
6 | CN(C)CCn1c(=O)sc2cc(S(=O)(=O)N(C)c3ccccc3)ccc21 | 5 | 91 | – | –
7 | O=c1sc2cc(NS(=O)(=O)c3ccc4ccccc4c3)ccc2n1CCN1CCCCC1 | 4 | – | 5 | –
8 | O=c1sc2cc(N(S(=O)(=O)c3ccccc3)S(=O)(=O)c3ccccc3)ccc2n1CCN1CCCC1 | 20 | – | 19 | –
9 | O=c1sc2cc(S(=O)(=O)Nc3cccc4ccccc34)ccc2n1CCN1CCCC1 | 0 | 68.6 | – | –
10 | CN(C)CCn1c(=O)sc2cc(NS(=O)(=O)c3ccc4ccccc4c3)ccc21 | 22 | – | 17 | –
11 | CN(c1ccccc1)S(=O)(=O)c1ccc2c(c1)sc(=O)n2CCN1CCCCC1 | 0 | 50 | – | –
12 | O=c1sc2cc(S(=O)(=O)Nc3ccccc3)ccc2n1CCN1CCCCC1 | 7 | 17.4 | – | –
13 | O=c1sc2cc(NS(=O)(=O)c3ccccc3)ccc2n1CCN1CCCCC1 | 6 | – | 39 | –
14 | CN(c1ccccc1)S(=O)(=O)c1ccc2c(c1)sc(=O)n2CCN1CCCC1 | 10 | 49.5 | – | –
15 | CN(C)CCn1c(=O)sc2cc(S(=O)(=O)c3ccccc3)ccc21 | 16 | 86.9 | – | –
16 | CN(C)CCn1c(=O)sc2cc(NS(=O)(=O)c3ccccc3)ccc21 | 5 | – | 20 | –
17 | CN(C)CCn1c(=O)sc2cc(S(=O)(=O)Nc3ccccc3)ccc21 | 21 | – | 0 | –
18 | CN(C)CCn1c(=O)sc2cc(S(=O)(=O)Nc3cccc4ccccc34)ccc21 | – | 45.7 | – | 0.1
19 | CN(c1cccc2ccccc12)S(=O)(=O)c1ccc2c(c1)sc(=O)n2CCN1CCCC1 | 40 | 102 | – | –
20 | CN(c1cccc2ccccc12)S(=O)(=O)c1ccc2c(c1)sc(=O)n2CCN1CCCCC1 | 14 | 91.9 | – | –
21 | O=c1sc2cc(NS(=O)(=O)c3ccccc3)ccc2n1CCN1CCCC1 | 11 | – | 25 | –
